# Sampled rows, rich in hits. Any-hit rate of the full collection: about 2.2%.
# SIRT5 block = inhibitors of human sirtuin-5 desuccinylase; Q9NXA8; Purified SirT5, succinyl-peptide AMC, trypsin-coupled fluorescence; inhibition, % at 15 µM; hit rate 1.1% among 330,000; in the data active = inhibition above about 15%
# Target sequence (Q9NXA8 whole entry, looked up): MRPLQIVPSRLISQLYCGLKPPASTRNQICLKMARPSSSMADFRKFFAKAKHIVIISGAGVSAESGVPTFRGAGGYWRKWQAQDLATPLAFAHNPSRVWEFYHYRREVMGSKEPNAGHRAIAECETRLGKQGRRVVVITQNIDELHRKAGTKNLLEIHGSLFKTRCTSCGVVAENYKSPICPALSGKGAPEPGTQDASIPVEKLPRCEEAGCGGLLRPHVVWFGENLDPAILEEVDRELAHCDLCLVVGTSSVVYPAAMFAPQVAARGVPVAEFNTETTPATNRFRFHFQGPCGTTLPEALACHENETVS
# PGC1a acetyl inh = lowers PGC1a acetylation signal in U2OS cells; AlphaScreen anti-acetyl-lysine; with virally co-expressed GCN5 acetyltransferase; inhibition, % at 15.6 µM; hit rate 0.17% among 350,000;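 active = every replicate shows inhibition of at least 40%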;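 note: 0% = neutral control wells and 100% = positive control wells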
# FGF22 binding = binders of recombinant human FGF22 by thermal shift; hit rate 1.5% among 340,000; SYPRO orange fluorescence; percent of sucrose octasulfate shift, DMSO zero; activity (Tm shift, normalised), % at 9.99 µM;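 active = mean Tm shift, scaled 0 neutral to 100 positive control, at about 1.3% or above, every replicate too, limit read from the data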
# Target sequence (Q9HCT0 whole entry, looked up): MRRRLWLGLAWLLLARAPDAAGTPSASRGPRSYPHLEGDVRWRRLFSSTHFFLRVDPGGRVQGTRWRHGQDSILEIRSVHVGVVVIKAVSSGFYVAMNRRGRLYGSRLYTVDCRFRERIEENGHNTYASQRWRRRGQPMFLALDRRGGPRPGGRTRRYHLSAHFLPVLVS
# FN deposition inh = fibronectin deposition inhibition; AID 743247; inhibition, % at 12.6 µM; AH1F fibroblasts, Alexa488-fibronectin deposition fluorescence, overnight; hit rate 0.086% among 350,000;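 active = mean inhibition across replicates of 30% or more, regardless of how many single replicates reach that level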;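 note: positive control wells lacked labelled fibronectin entirely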
#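 Assay system: AH1F fibroblast monolayer, labelled fibronectin deposition. Amount: 10000 cells per well. Also added: labelled fibronectin 24 nM. Compound: single-point pinned compound. Incubation: cell attachment 1 h, compound and FN exposure overnight. Detection: fluorescence after three HBSS washes, excitation 485 nm, emission 525 nm. Read-out: inhibition of fibronectin deposition signal.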
# ERAP1 HTS inh = inhibitors of human ERAP1 aminopeptidase; AID 652197; hit rate 0.15% among 340,000; inhibition, % at 10.7 µM; recombinant ERAP1, Leu-AMC fluorescence, 60 min; Q9NZ08;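 active = mean replicate inhibition of at least 30%, or all replicates individually reaching that 30% level; inactive = mean below 30% and not every replicate reaching it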;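 note: 0% = neutral control wells and 100% = L-leucinethiol positive control wells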
# * marks the source's active call; other numbers are inactive results; nt = not tested or not shown.
SMILES,SIRT5 block,PGC1a acetyl inh,FGF22 binding,FN deposition inh,ERAP1 HTS inh
C[C@H]1c2cccc(O)c2C(O)=C2C(=O)C3(O)C(O)=C(C(N)=O)C(=O)[C@@H](N(C)C)[C@@H]3[C@@H](O)[C@@H]21 (stereo not given in full),-2,1,0,7,4
O=C(NCC[C@H]1CC[C@H](NC(=O)C2CC2)[C@H](CO)O1)c1cc(Cl)cc(Cl)c1,-5,2,0,nt,2
C[C@H]1CN([C@@H](C)CO)S(=O)(=O)c2ccc(C#CC(C)(C)O)cc2O[C@@H]1CN(C)C(=O)C1CCCCC1,-3,-5,0,nt,-1
Cc1cc(F)ccc1S(=O)(=O)Nc1ncnc2sccc12,23*,-3,0,-2,2
CN1C(=O)CN(CCN2CC(=O)N(C)C(=O)C2)CC1=O,nt,4,43*,-11,1
C[C@@H]1CCCCO[C@H](CN(C)C(=O)C2CCCCC2)[C@@H](C)CN([C@@H](C)CO)C(=O)c2cc(NC(=O)c3ccncc3)ccc2O1,-5,-15,0,nt,-4
CC(C)(C)c1ccc(C(=O)N2CCCCCC2=O)cc1,nt,nt,nt,4,nt
C[C@@H]1CCCCO[C@H](CN(C)CC2CCCCC2)[C@H](C)CN([C@@H](C)CO)C(=O)c2cc(NS(=O)(=O)c3ccccc3)ccc2O1,-5,-3,0,nt,-1
C[C@@H]1CCCCO[C@H](CN(C)S(=O)(=O)c2ccc(Cl)cc2)[C@@H](C)CN([C@@H](C)CO)C(=O)c2cc(NS(=O)(=O)c3ccc(Cl)cc3)ccc2O1,11,-1,0,5,2
C/C(CC(=O)Nc1ccc(C)c(Cl)c1)=N\NC(=O)Cc1cnc(N)s1,-4,nt,43*,-10,1
C[C@@H]1CN([C@@H](C)CO)C(=O)Cc2cc(NS(=O)(=O)c3ccc(F)cc3)ccc2O[C@H]1CN(C)Cc1ccc(C(F)(F)F)cc1,36*,7,0,-11,-1
CCN(C(=S)Nc1ccc(C(C)=O)cc1)C1CCCCC1,21*,-4,0,-18,0
COc1cnc(-c2cccc(C(F)(F)F)c2)nc1OC,-8,-8,43*,22,3
CCC/C(=C1/c2ccccc2C(=O)N1c1ccccc1)c1c(C)noc1C,nt,nt,43*,-3,1
O=C(c1ccncc1)N1CC(=O)N2[C@H](C1)[C@@H](c1ccc(/C=C/c3ccccc3)cc1)[C@@H]2CO,2,-17,nt,nt,1
N#Cc1ccc(-c2ccc3c(c2)[C@@H]2[C@@H](CCN2S(=O)(=O)c2cccc(F)c2)[C@H](CO)N3)cc1,-5,-19,0,31*,0
COc1ccc(-c2nc(NC(C)=O)sc2-c2ccc(OC)cc2)cc1,1,-7,43*,-8,1
CCOC(=O)C1CCN(c2nc(N)c3c(N)nc(SCC(=O)O)cc3c2C#N)CC1,11,16,-1,-7,31*
C[C@@H](NC(=O)C[C@H]1CC[C@@H]2[C@H](COC[C@H](O)CN2Cc2ccc(C(F)(F)F)cc2)O1)c1ccccc1,14,1,0,-6,-2
C[C@@H]1CN(C)C(=O)c2cc(N)ccc2O[C@@H]1CN(C)C,nt,nt,nt,-2,nt
O=C(c1cccc([N+](=O)[O-])c1)c1cc2ccccc2o1,32*,nt,0,-3,-8
C[C@H](CO)N1C[C@H](C)[C@@H](CN(C)C)Oc2cc(-c3cccc(C(=O)N(C)C)c3)ccc2S1(=O)=O,1,7,0,nt,-2
O=C(CN1CCOCC1)N[C@@H]1CC[C@@H](CCn2cc(C3CCCC3)nn2)O[C@@H]1CO,-7,-1,nt,-8,3
O=C(O)Cn1cc(/C=C2/NC(=O)N(c3ccc(Cl)cc3)C2=O)c2ccccc21,4,3,2.4*,5,13
C[C@H](CO)N1C[C@H](C)[C@@H](CN(C)C(=O)Nc2ccc(C(F)(F)F)cc2)OCCCC[C@H](C)Oc2ccc(NC(=O)NC3CCCCC3)cc2C1=O,0,3,0,-1,2
SMILES,SIRT5 block,PGC1a acetyl inh,FGF22 binding,FN deposition inh,ERAP1 HTS inh
Cc1nn(CCc2nc(-c3ccco3)cs2)c2[nH]c(=O)cc(C(F)(F)F)c12,16*,-15,1,nt,4
O=C(Cc1ccccn1)NCC[C@@H]1CC[C@H](NC(=O)Nc2ccc(C(F)(F)F)cc2)[C@H](CO)O1,0,78*,0,-1,-3
CC(C)NC(=O)Nc1ccc2c(c1)C(=O)N([C@H](C)CO)C[C@H](C)[C@@H](CN(C)C(=O)Cc1ccccc1)OCCCC[C@@H](C)O2,9,-2,0,11,2
CCCCCCC12Cc3cc(OC)c(OC)cc3C(O1)C1=C(O2)C(C)(C)CCC1=O (stereo not given),nt,nt,43*,6,0
C[C@@H]1CN([C@@H](C)CO)S(=O)(=O)c2ccc(C3=CCCC3)cc2O[C@H]1CN(C)Cc1ccccn1,5,-12,0,2,1
COc1ccc(S(=O)(=O)Nc2ccc3c(c2)C(=O)N([C@H](C)CO)C[C@@H](C)[C@H](CN(C)C(=O)Nc2ccc(F)cc2)OCCCC[C@@H](C)O3)cc1,15*,8,0,nt,-2
COc1ccc(S(=O)(=O)N(C)C[C@H]2OCCCC[C@@H](C)Oc3ccc(NC(=O)Nc4ccc(F)cc4)cc3C(=O)N([C@H](C)CO)C[C@H]2C)cc1,16*,2,0,13,0
CO[C@H]1CN(C)C(=O)c2ccc(NC(C)=O)cc2OC[C@@H](C)N(C(=O)CN2CCOCC2)C[C@H]1C,nt,11,nt,-21,nt
COc1ccccc1NS(=O)(=O)c1cc(C(=O)N2CCCC2)ccc1C,1,0,0,1,3
O=C(c1cc2cc(Br)ccc2s1)N1CCOCC1,-2,7,43*,nt,5
CN(C)CC(O)c1ccc(C=Cc2ccc(Cl)cc2)cc1 (stereo not given),-2,51*,0,2,0
COC(=O)Cc1c(C)c2ccc(O)c(CNCc3ccc(OC)c(OC)c3)c2oc1=O,-143,-4,0,6,97*
CCc1cccc2c(C(=O)COC(=O)c3ccc([N+](=O)[O-])s3)c[nH]c12,-2,nt,44*,8,0
C[C@@H]1CN([C@@H](C)CO)C(=O)Cc2cc(NS(=O)(=O)c3ccccc3)ccc2O[C@H]1CN(C)CC1CCCCC1,19*,nt,-1,nt,-1
NNC(=O)CN1C(c2ccccc2)=Nc2ccc(Br)cc2C1c1ccccc1 (stereo not given),-6,nt,43*,-1,0
CC(C)CC(c1nnnn1Cc1cccs1)N1CCN(c2nc3ccccc3s2)CC1 (stereo not given),nt,-24,nt,-48,nt
O=C(c1ccccc1)c1ccccc1,-1,8,0,nt,-1
CC(=O)CC[N+](C)(C)C,-1,nt,0,12,37*
